Test results as given in ChEMBL document CHEMBL1132299, “Phosphinic pseudo-tripeptides as potent inhibitors of matrix metalloproteinases: a structure-activity study” (J Med Chem, 1999).

Legend:
[1] = target: T1, Matrilysin (Homo sapiens) (UniProt P09237); assay: In vitro inhibition of MMP-7 at 2 uM.
T1 sequence (whole entry): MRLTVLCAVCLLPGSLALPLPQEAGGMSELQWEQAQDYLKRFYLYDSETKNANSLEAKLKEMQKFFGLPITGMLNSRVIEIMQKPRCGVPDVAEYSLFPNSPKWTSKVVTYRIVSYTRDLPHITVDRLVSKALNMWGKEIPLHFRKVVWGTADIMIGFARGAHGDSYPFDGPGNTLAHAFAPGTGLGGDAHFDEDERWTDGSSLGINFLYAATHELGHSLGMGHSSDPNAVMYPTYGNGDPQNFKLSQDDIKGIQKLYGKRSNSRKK

[2] = target: T2, Stromelysin-3 (Mus musculus) (UniProt Q02853); assay: Inhibition of MMP-11, stromelysin-3 at 1 uM
T2 sequence (whole entry): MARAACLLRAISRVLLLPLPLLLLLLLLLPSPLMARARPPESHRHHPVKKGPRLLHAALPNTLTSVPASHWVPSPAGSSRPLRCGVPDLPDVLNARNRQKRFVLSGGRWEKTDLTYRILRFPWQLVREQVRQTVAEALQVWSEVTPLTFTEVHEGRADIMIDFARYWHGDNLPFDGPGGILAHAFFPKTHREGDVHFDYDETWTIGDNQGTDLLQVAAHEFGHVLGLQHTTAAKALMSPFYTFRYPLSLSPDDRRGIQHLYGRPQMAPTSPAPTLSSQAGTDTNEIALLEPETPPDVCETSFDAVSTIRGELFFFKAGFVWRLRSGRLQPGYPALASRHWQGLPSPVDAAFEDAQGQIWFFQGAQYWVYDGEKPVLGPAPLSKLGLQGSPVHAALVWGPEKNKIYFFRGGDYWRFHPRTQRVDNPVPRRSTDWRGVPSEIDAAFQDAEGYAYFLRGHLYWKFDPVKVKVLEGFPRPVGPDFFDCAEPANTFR

[3] = target: T3, 72 kDa type IV collagenase (Homo sapiens, UniProt P08253); assay: Inhibition of MMP-2 gelatinase-A at 2 uM
Target sequence in this assay (P08253 110-660 limits assumed): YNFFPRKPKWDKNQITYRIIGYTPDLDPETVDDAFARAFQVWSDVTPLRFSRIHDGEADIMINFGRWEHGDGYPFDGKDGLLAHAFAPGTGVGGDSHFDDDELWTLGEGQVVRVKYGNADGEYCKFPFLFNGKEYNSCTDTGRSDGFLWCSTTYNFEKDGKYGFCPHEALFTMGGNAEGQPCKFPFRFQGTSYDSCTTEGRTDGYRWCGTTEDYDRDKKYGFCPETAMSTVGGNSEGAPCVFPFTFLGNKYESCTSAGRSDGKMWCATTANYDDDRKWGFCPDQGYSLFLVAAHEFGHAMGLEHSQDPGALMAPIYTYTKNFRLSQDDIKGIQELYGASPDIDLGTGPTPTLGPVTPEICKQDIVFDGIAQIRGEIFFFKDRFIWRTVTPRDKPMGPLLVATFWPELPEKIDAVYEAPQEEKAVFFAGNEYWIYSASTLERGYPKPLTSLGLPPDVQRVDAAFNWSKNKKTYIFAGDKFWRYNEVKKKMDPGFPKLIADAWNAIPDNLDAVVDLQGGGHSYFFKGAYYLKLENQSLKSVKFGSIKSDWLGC

[4] = target: T4, Interstitial collagenase (Homo sapiens) (UniProt P03956); assay: In vitro inhibition of MMP-1 at 2 uM.
T4 sequence (whole entry): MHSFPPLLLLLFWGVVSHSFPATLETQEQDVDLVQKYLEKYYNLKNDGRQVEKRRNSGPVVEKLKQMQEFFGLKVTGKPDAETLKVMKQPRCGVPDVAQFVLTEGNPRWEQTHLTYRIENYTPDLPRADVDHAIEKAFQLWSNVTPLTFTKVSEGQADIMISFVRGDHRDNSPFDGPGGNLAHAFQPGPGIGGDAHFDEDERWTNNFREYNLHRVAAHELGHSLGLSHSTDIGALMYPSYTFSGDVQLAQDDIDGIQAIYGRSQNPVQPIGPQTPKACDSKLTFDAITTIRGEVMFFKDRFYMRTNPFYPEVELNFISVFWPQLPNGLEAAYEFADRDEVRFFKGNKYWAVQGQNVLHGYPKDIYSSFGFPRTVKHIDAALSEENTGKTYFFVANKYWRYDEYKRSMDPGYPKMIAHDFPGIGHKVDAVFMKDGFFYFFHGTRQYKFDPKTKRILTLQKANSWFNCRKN

[5] = target: T5, Matrix metalloproteinase-9 (Homo sapiens, UniProt P14780); assay: Inhibition of Matrix metalloprotease-9, gelatinase-B at 2 uM
[6] = target: T4, Interstitial collagenase (Homo sapiens); assay: Inhibition of matrix metalloprotease-1 at 5 uM
Matrilysin = target: T6, Matrilysin (Homo sapiens, UniProt P09237); assay: (§1) Inhibition of Matrix metalloprotease-7 Matrilysin
T6 sequence (P09237 whole entry): T1 sequence (whole entry)
In short: (§2)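 Catalytic domains of human MMP-14 and MMP-7 were expressed in E. coli BL21 DE3 pLysS. Buffer 50 mM Tris/HCl pH 6.8, 10 mM CaCl2, 25 °C; 0.2–5 nM enzyme; 6 µM Mca-Pro-Leu-Gly-Leu-Dpa-Ala-Arg-NH2 read by fluorescence (ex 340, em 400 nm) for 30 min. Km: MMP-14 21, MMP-7 67 µM. Five inhibitor concentrations in triplicate; Ki by Horovitz–Levitski method.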

Stromelysin-3 = target: T7, Stromelysin-3 (Mus musculus, UniProt Q02853); assay: Binding affinity against matrix metalloprotease-11.
T7 sequence (Q02853 whole entry): T2 sequence (whole entry)
In short: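 Mouse MMP-11 catalytic domain from E. coli BL21 DE3 pLysS, assayed in stirred quartz cuvettes in 50 mM Tris/HCl pH 6.8, 10 mM CaCl2 at 25 °C. Substrate was Mca-Pro-Leu-Ala-Cys(OMeBn)-Trp-Ala-Arg-Dpa-NH2 (Km 0.2 µM), with fluorescence read-out. Percent inhibition was measured in triplicate at five concentrations (20–80% range), and Ki was derived by the Horovitz–Levitski method.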

[7] = target: T8, Matrix metalloproteinase-14 (Homo sapiens, UniProt P50281); assay: Binding affinity against matrix metalloprotease-14 MTI-MMP.; in short: as §2
[8] = target: T5, Matrix metalloproteinase-9; assay: Binding affinity against matrix metalloprotease-9 (gelatinase-B).
In short: (§3)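 Full-length human pro-MMP-2, -9 and -8 were expressed in NSO myeloma cells and activated with 4-aminophenylmercuric acetate just before use. Run at 25 °C in 50 mM Tris/HCl pH 6.8, 10 mM CaCl2, with 0.2–5 nM enzyme and 6 µM Mca-Pro-Leu-Gly-Leu-Dpa-Ala-Arg-NH2; fluorescence 340/400 nm, 30 min. Km: MMP-2 49, MMP-9 14, MMP-8 61 µM. Triplicate, five inhibitor levels; Ki by Horovitz–Levitski.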

Neutrophil collagenase [9] = target: T9, Neutrophil collagenase (Homo sapiens, UniProt P22894); assay: Inhibition of matrix metalloprotease-8; in short: as §3
Target sequence in this assay (P22894 whole entry): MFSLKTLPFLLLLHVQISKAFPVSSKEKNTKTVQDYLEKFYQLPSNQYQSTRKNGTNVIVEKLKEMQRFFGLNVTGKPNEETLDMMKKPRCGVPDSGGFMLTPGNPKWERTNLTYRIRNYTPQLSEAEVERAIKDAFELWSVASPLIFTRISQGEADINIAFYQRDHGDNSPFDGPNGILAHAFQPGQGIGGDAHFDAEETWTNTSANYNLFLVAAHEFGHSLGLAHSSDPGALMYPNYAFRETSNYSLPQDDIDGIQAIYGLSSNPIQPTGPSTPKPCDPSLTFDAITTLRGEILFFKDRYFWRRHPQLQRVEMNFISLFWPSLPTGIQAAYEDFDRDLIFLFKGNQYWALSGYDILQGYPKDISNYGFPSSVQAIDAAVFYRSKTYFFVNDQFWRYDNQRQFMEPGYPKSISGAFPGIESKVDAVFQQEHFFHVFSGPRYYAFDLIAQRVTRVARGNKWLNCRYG

[10] = target: T3, 72 kDa type IV collagenase; assay: Binding affinity against matrix metalloprotease-2 (gelatinase-A).; in short: as §3
Target sequence in this assay (P08253 whole entry): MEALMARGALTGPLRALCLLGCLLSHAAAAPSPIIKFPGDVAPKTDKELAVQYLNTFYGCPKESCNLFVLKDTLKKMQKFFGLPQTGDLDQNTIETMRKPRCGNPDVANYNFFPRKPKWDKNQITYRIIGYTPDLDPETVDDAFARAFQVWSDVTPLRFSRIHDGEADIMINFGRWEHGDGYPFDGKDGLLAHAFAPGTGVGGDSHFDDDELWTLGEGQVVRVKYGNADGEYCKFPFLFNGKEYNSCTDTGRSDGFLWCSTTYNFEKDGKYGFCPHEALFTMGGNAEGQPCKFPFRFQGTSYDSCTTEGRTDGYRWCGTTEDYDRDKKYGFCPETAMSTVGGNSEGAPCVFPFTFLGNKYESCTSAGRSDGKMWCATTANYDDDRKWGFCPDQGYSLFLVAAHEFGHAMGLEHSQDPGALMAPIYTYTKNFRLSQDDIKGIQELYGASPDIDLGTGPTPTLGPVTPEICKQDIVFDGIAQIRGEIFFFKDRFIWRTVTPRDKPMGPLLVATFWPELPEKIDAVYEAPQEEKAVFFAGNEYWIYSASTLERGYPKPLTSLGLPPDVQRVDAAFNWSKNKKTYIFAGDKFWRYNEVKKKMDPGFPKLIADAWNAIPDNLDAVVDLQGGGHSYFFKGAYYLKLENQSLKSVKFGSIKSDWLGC

[11] = target: T2, Stromelysin-3 (Mus musculus); details: Homo sapiens; 1 uM
Neutrophil collagenase [12] = target: T9, Neutrophil collagenase; assay: Compound was tested for its binding affinity against MMP-8 HNC at 1 uM
Target sequence in this assay (P22894 101-467 limits assumed): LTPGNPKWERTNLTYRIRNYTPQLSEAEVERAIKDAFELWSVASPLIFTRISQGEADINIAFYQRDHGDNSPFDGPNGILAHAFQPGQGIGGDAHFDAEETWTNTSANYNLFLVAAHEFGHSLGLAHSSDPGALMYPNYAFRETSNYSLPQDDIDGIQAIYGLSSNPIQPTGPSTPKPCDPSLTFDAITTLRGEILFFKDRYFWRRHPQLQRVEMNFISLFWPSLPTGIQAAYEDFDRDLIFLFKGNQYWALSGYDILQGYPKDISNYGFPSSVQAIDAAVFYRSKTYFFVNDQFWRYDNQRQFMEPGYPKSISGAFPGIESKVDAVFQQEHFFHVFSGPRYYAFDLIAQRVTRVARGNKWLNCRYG

[13] = target: T4, Interstitial collagenase (Homo sapiens); assay: Inhibition of matrix metalloprotease-1; details: concentration not given here
In short: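 Human full-length pro-MMP-1 was expressed in NSO myeloma cells and activated just before use with trypsin (10 µg/mL, 25 min, 25 °C), then BPTI (100 µg/mL). Assay: 50 mM Tris/HCl pH 6.8, 10 mM CaCl2, 25 °C, 0.2–5 nM enzyme, 6 µM Mca-Pro-Leu-Gly-Leu-Dpa-Ala-Arg-NH2, fluorescence 340/400 nm over 30 min. Km 100 µM. Triplicate inhibition at five concentrations (20–80% range) gave Ki by the Horovitz–Levitski method.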

[14] = target: T1, Matrilysin (Homo sapiens); assay: as §1; in short: as §2
[15] = target: T8, Matrix metalloproteinase-14; assay: Inhibition of MMP-14 membrane-type-MMP at 10 uM
In short: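 Human MMP-14 catalytic domain, expressed in E. coli BL21 DE3 pLysS. Assay in 50 mM Tris/HCl pH 6.8 with 10 mM CaCl2 at 25 °C, using 0.2–5 nM enzyme and 6 μM Mca-Pro-Leu-Gly-Leu-Dpa-Ala-Arg-NH2. Reaction started by adding substrate; fluorescence read at 400 nm (ex 340 nm) over 30 min. Time-dependent inhibitors were preincubated with enzyme for at least 1 h. Percent inhibition from triplicates.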

T5 sequence (P14780 whole entry): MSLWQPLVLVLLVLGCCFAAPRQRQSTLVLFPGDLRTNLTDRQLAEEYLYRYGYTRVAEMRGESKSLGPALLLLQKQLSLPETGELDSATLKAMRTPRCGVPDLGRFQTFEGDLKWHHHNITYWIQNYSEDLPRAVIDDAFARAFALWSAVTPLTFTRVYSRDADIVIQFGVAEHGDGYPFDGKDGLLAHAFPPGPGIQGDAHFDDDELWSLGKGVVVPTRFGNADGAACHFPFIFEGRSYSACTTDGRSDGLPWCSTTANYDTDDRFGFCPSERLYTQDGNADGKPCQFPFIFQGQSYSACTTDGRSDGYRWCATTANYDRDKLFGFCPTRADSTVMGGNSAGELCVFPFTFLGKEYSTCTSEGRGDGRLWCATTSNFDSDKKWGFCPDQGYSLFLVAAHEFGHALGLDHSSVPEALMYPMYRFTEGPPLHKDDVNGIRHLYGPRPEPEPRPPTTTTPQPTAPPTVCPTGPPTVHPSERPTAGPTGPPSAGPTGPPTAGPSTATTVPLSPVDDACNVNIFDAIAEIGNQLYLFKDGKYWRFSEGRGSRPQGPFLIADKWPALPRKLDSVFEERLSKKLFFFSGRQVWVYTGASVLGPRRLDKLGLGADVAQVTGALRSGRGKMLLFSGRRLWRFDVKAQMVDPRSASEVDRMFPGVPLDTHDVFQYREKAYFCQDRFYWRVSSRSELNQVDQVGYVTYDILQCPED

SMILES	inhibition [1]	inhibition [4]	Ki (Stromelysin-3)	Ki [7]	Ki [8]	Ki (Neutrophil collagenase [9])	Ki [10]	other results
CC(NC(=O)C(CCCc1ccccc1)CP(=O)(O)C(Cc1ccccc1)NC(=O)OCc1ccccc1)C(N)=O (stereo not drawn)	0%	9%						inhibition [2]: 20%; inhibition [3]: 31%; inhibition [5]: 45%
NC(=O)C(Cc1c[nH]c2ccccc12)NC(=O)C(Cc1ccc2ccccc2c1)CP(=O)(O)C(Cc1ccccc1)NC(=O)OCc1ccccc1 (stereo not drawn)			74 nM	1350 nM	675 nM	230 nM	330 nM	inhibition [6]: 0%; Ki (Matrilysin): 1800 nM
CC(C)CC(NC(=O)OCc1ccccc1)C(=O)NC(Cc1ccccc1)P(=O)(O)CC(CCCc1ccccc1)C(=O)NC(Cc1c[nH]c2ccccc12)C(N)=O (stereo not drawn)			6 nM	53 nM	22 nM	7 nM	40 nM	inhibition [13]: 32%; inhibition [14]: 45%
NC(=O)C(Cc1c[nH]c2ccccc12)NC(=O)C(CCCc1ccccc1)CP(=O)(O)C(Cc1ccccc1)NC(=O)CNc1cc(Cl)ccc1O (stereo not drawn)	65%	72%	10 nM	63 nM	34 nM	7.5 nM	30 nM	
NC(=O)C(Cc1c[nH]c2ccccc12)NC(=O)C(CCCc1ccccc1)CP(=O)(O)C(Cc1ccccc1)NC(=O)COCc1ccccc1 (stereo not drawn)	52%	43%						
CC(=O)NC(Cc1ccccc1)P(=O)(O)CC(CCCc1ccccc1)C(=O)NC(Cc1c[nH]c2ccccc12)C(N)=O (stereo not drawn)	28%	43%						
COc1ccc(CSCC(CP(=O)(O)C(Cc2ccccc2)NC(=O)OCc2ccccc2)C(=O)NC(Cc2c[nH]c3ccccc23)C(N)=O)cc1 (stereo not drawn)	20%	13%	2 nM	22 nM	3 nM	0.7 nM	6 nM	
NC(=O)C(Cc1c[nH]c2ccccc12)NC(=O)C(CCc1ccc2ccccc2c1)CP(=O)(O)C(Cc1ccccc1)NC(=O)OCc1ccccc1 (stereo not drawn)		0%	12 nM	125 nM	55 nM	34 nM	30 nM	Ki (Matrilysin): 2100 nM
NC(=O)C(Cc1c[nH]c2ccccc12)NC(=O)C(CCc1ccccc1)CP(=O)(O)C(Cc1ccccc1)NC(=O)OCc1ccccc1 (stereo not drawn)	7%	10%						
NC(=O)C(Cc1c[nH]c2ccccc12)NC(=O)C(COCc1ccccc1)CP(=O)(O)C(Cc1ccccc1)NC(=O)OCc1ccccc1 (stereo not drawn)	3%	9%						
NC(=O)C(Cc1c[nH]c2ccccc12)NC(=O)C(CCCc1ccccc1)CP(=O)(O)C(Cc1ccccc1)NC(=O)c1cc2cc(Cl)cc(Cl)c2oc1=O (stereo not drawn)	52%	62%	5 nM	217 nM	110 nM	17 nM	100 nM	
NC(=O)C(Cc1c[nH]c2ccccc12)NC(=O)C(CCCc1ccccc1)CP(=O)(O)C(Cc1ccccc1)NC(=O)CNc1ccccc1 (stereo not drawn)	28%	49%	15 nM	73 nM	6 nM	4.5 nM	17 nM	

Now from value to compound, other results behind:

inhibition [1]	inhibition [4]	Ki (Stromelysin-3)	Ki [7]	Ki [8]	Ki (Neutrophil collagenase [9])	Ki [10]	SMILES	other results
1%	15%						CC(NC(=O)OCc1ccccc1)P(=O)(O)CC(COCc1ccccc1)C(=O)NC(Cc1c[nH]c2ccccc12)C(N)=O (stereo not drawn)	
4%	27%	34 nM	271 nM	30 nM	6 nM	75 nM	CCCCCCCC(CP(=O)(O)C(Cc1ccccc1)NC(=O)OCc1ccccc1)C(=O)NC(Cc1c[nH]c2ccccc12)C(N)=O (stereo not drawn)	
0%	0%						NC(=O)[C@H](Cc1c[nH]c2ccccc12)NC(=O)C(CCCc1ccccc1)CP(=O)(O)C(Cc1ccccc1)NC(=O)OCc1ccccc1 (stereo partly drawn)	inhibition [11]: 1%; inhibition (Neutrophil collagenase [12]): 2%; inhibition [3]: 6%; inhibition [5]: 14%
8%	24%						CC(NC(=O)OCc1ccccc1)P(=O)(O)CC(Cc1ccccc1)C(=O)NC(Cc1c[nH]c2ccccc12)C(N)=O (stereo not drawn)	
3%	23%						CC(NC(=O)OCc1ccccc1)P(=O)(O)CC(CCc1ccccc1)C(=O)NC(Cc1c[nH]c2ccccc12)C(N)=O (stereo not drawn)	
0%	20%						CC(CP(=O)(O)C(Cc1ccccc1)NC(=O)OCc1ccccc1)C(=O)NC(Cc1c[nH]c2ccccc12)C(N)=O (stereo not drawn)	inhibition (Neutrophil collagenase [12]): 9%; inhibition [3]: 0%; inhibition [15]: 0%; inhibition [5]: 0%
4%	30%						CC(NC(=O)OCc1ccccc1)P(=O)(O)CC(CCCc1ccccc1)C(=O)NC(Cc1c[nH]c2ccccc12)C(N)=O (stereo not drawn)	
7%	5%	33 nM	580 nM	70 nM	4.3 nM	145 nM	NC(=O)C(Cc1c[nH]c2ccccc12)NC(=O)C(CCCCc1ccccc1)CP(=O)(O)C(Cc1ccccc1)NC(=O)OCc1ccccc1 (stereo not drawn)	
	45%	22 nM	192 nM	65 nM	40 nM	202 nM	CC(C)CC(CP(=O)(O)C(Cc1ccccc1)NC(=O)OCc1ccccc1)C(=O)NC(Cc1c[nH]c2ccccc12)C(N)=O (stereo not drawn)	Ki (Matrilysin): 210 nM
2%	45%				< 0.5 nM		CC(NC(=O)OCc1ccccc1)P(=O)(O)CC(CSCc1ccccc1)C(=O)NC(Cc1c[nH]c2ccccc12)C(N)=O (stereo not drawn)	
8%	23%	5 nM	105 nM	10 nM	2.5 nM	20 nM	NC(=O)[C@@H](Cc1c[nH]c2ccccc12)NC(=O)C(CCCc1ccccc1)CP(=O)(O)C(Cc1ccccc1)NC(=O)OCc1ccccc1 (stereo partly drawn)	
